Assay results from ChEMBL document CHEMBL1140253, “Synthesis of functionalized acetophenones as protein tyrosine phosphatase 1B inhibitors” (Bioorg Med Chem Lett, 2005).

What follows are compounds tested against Tyrosine-protein phosphatase non-receptor type 1 (Mus musculus) (UniProt P35821) (assay: (§1) In vitro inhibitory activity against PTP1B at 100 uM 10 min incubation).
Outline: (§2)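 p-Nitrophenylphosphate (10 mM) as substrate in 50 mM HEPES buffer, pH 7, with 1 mM EDTA and DTT. Compounds tested at 100 µM, with sodium vanadate as reference control. Result given as percent inhibition of phosphatase activity, mean of three independent experiments.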

Compound | inhibition
SODIUM ORTHOVANAD | 56.2%

These compounds were tested against T1, Tyrosine-protein phosphatase non-receptor type 1 (Mus musculus) (UniProt P35821) (assay: as §1).
T1 sequence (whole entry): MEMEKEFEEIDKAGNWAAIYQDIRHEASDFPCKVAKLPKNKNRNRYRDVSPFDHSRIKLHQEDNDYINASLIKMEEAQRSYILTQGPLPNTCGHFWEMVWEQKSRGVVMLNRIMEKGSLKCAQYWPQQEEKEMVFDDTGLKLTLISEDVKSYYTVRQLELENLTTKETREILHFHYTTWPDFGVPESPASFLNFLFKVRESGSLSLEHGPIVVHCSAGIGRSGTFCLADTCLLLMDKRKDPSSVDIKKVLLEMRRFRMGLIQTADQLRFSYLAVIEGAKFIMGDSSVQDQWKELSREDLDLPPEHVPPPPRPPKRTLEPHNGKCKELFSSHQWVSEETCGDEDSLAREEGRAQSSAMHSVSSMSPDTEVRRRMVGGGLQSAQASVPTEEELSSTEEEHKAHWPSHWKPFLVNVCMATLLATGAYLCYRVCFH
Outline: as §2

Compound | inhibition
N#CCOc1ccc(/C(O)=C/C(=O)c2ccccc2)c(O)c1 | No inhibition
COc1ccc(C(=O)Oc2cc3occc3cc2C(C)=O)cc1 | 13.5%
CC(=O)c1ccc(OCCc2ccccc2)cc1OC(=O)c1ccc(F)cc1 | No inhibition
O=C(/C=C(\O)c1ccc(OCCc2ccccc2)cc1O)c1ccc(F)cc1 | No inhibition
CC(=O)c1cc2ccoc2cc1O | 19.1%
CC(=O)c1ccc(OCC#N)cc1O | 22.4%
CC(=O)c1ccc(OCC#N)cc1OC(=O)c1ccccc1 | 12.8%
COc1ccc(C(=O)Oc2cc3occc3cc2C(C)=O)cc1OC | No inhibition
CC(=O)c1ccc(OCCO)cc1O | No inhibition
N#CCOc1ccc(/C(O)=C/C(=O)c2ccc(F)cc2)c(O)c1 | No inhibition
CC(=O)c1ccc(OCC#N)cc1OC(=O)c1ccc(F)cc1 | No inhibition
CC(=O)c1ccc2occc2c1OC(=O)c1ccc(C(F)(F)F)cc1 | 32.4%
C=CCOc1ccc(C(C)=O)c(O)c1 | No inhibition
CC(=O)c1cc2ccoc2cc1OC(=O)c1ccc2c(c1)OCO2 | 34%
CC(=O)c1ccc2occc2c1O | No inhibition
CC(=O)c1cc2ccoc2cc1OC(=O)c1ccccc1 | No inhibition
CC(=O)c1ccc2occc2c1OC(=O)c1ccccc1 | 43.2%
CC(=O)c1ccc(OCCc2ccccc2)cc1O | 38.6%
CC(=O)c1ccc2occc2c1OC(=O)c1ccc(Cl)c(Cl)c1 | 54.1%
COc1cccc(C(=O)Oc2cc3occc3cc2C(C)=O)c1 | 8.1%
O=C(/C=C(\O)c1ccc2occc2c1O)c1ccc(C(F)(F)F)cc1 | No inhibition
CC(=O)c1ccc(OCC2CO2)cc1O (stereo not drawn) | 22.4%
